Test results reported in ChEMBL document CHEMBL3992547, “Antimicrobial activity of rhodanine-3-acetic acid derivatives” (Bioorg Med Chem, 2017).
≈ marks a conversion by molar mass, not a printed value. Calls of active or inactive are those of the source. The rule behind the calls is not given here.

Assays:
[1] = test system: Candida tropicalis; experiment: Antifungal activity against Candida tropicalis 156 after 24 hrs by microdilution broth assay; format: functional; settings: Candida tropicalis, 156, 24 h
In short: (§1)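 Broth microdilution per CLSI M27-A3 and M38-A2 in RPMI 1640 with glutamine, buffered to pH 7.0 with MOPS. Compounds are diluted in DMSO. Final inoculum is 5 × 10³ CFU/mL for yeasts and 0.5–5 × 10⁴ CFU/mL for moulds. Plates are incubated in the dark at 35 °C in humid air and read visually and/or at 540 nm after 24 and 48 h. MIC is ≥80% growth reduction (IC₈₀) for yeasts and ≥50% (IC₅₀) for filamentous fungi.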

[2] = test system: Trichosporon asahii; experiment: Antifungal activity against Trichosporon asahii 1188 after 48 hrs by microdilution broth assay; format: functional; settings: Trichosporon asahii, 1188, 48 h; in short: as §1
[3] = test system: Mycobacterium kansasii; experiment: Antimycobacterial activity against Mycobacterium kansasii isolate 6509/96 after 14 days by micromethod; format: functional; settings: isolate 6509/96, 336 h
[4] = test system: Aspergillus fumigatus; experiment: Antifungal activity against Aspergillus fumigatus 231 after 48 hrs by microdilution broth assay; format: functional; settings: Aspergillus fumigatus, 231, 48 h; in short: as §1
[5] = test system: Mycobacterium kansasii; experiment: Antimycobacterial activity against Mycobacterium kansasii isolate 235/80 after 21 days by micromethod; format: functional; settings: isolate 235/80, 504 h
[6] = test system: Staphylococcus aureus; experiment: Antibacterial activity against Staphylococcus aureus CCM 4516/08 incubated for 48 hrs under dark condition by microdilution broth assay; format: functional; settings: CCM 4516/08, 48 h
In short: (§2)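 Broth microdilution per M07-A07, modified, in Mueller-Hinton broth adjusted to pH 7.4 (±0.2). Inoculum is prepared in sterile water to McFarland 0.5 (1.5 × 10⁸ CFU/mL). Plates are incubated in the dark at 35 °C in humid air. MIC is read after 24 and 48 h as at least 95% growth reduction versus control (IC₉₅).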

[7] = test system: Mycobacterium avium; experiment: Antimycobacterial activity against Mycobacterium avium 330/88 measured after 14 days by micromethod; format: functional; settings: 330/88, 336 h
[8] = test system: Mycobacterium avium; experiment: Antimycobacterial activity against Mycobacterium avium 330/88 measured after 21 days by micromethod; format: functional; settings: 330/88, 504 h
[9] = test system: Candida albicans; experiment: Antifungal activity against Candida albicans ATCC 44859 after 48 hrs by microdilution broth assay; format: functional; settings: ATCC 44859, 48 h; in short: as §1
[10] = test system: Staphylococcus aureus; experiment: Antibacterial activity against methicillin-resistant Staphylococcus aureus H 5996/08 incubated for 48 hrs under dark condition by microdilution broth assay; format: functional; settings: H 5996/08, 48 h
In short: (§3)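 Microdilution broth method modified per M07-A07, in Mueller-Hinton broth adjusted to pH 7.4 (±0.2). Inoculum made in sterile water to 0.5 McFarland (1.5 × 10⁸ CFU/mL). Plates incubated in the dark at 35 °C in a humid atmosphere, with reads at 24 and 48 h. MIC taken as at least 95% growth reduction (IC₉₅) versus control.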

[11] = Solubility of the compound in Sula's semisynthetic medium up to 1 mM; format: physicochemical
[12] = test system: Staphylococcus epidermidis; experiment: Antibacterial activity against Staphylococcus epidermidis H 6966/08 incubated for 24 hrs under dark condition by microdilution broth assay; format: functional; settings: H 6966/08, 24 h; in short: as §2
[13] = test system: Lichtheimia corymbifera; experiment: Antifungal activity against Absidia corymbifera 272 after 24 to 48 hrs hrs by microdilution broth assay; format: functional; in short: as §1
[14] = test system: Nakaseomyces glabratus; experiment: Antifungal activity against Candida glabrata 20/I after 24 hrs by microdilution broth assay; format: functional; in short: as §1
[15] = test system: Aspergillus fumigatus; experiment: Antifungal activity against Aspergillus fumigatus 231 after 24 hrs by microdilution broth assay; format: functional; settings: Aspergillus fumigatus, 231, 24 h; in short: as §1
[16] = test system: Mycobacterium tuberculosis; experiment: Antimycobacterial activity against Mycobacterium tuberculosis H37Rv 331/88 measured after 21 days by micromethod; format: functional; settings: H37Rv 331/88, 504 h
[17] = test system: Mycobacterium kansasii; experiment: Antimycobacterial activity against Mycobacterium kansasii isolate 6509/96 after 7 days by micromethod; format: functional; settings: isolate 6509/96, 168 h
[18] = test system: Candida albicans; experiment: Antifungal activity against Candida albicans ATCC 44859 after 24 hrs by microdilution broth assay; format: functional; settings: ATCC 44859, 24 h; in short: as §1
[19] = test system: Klebsiella pneumoniae; experiment: Antibacterial activity against Klebsiella pneumoniae D 11750/08 up to 500 uM incubated for 24 to 48 hrs under dark condition by microdilution broth assay; format: functional; in short: as §2
[20] = test system: Enterococcus; experiment: Antibacterial activity against Enterococcus sp. J 14365/08 incubated for 48 hrs under dark condition by microdilution broth assay; settings: J 14365/08, 48 h
[21] = test system: Trichosporon asahii; experiment: Antifungal activity against Trichosporon asahii 1188 after 24 hrs by microdilution broth assay; format: functional; settings: Trichosporon asahii, 1188, 24 h; in short: as §1
[22] = test system: Staphylococcus aureus; experiment: Antibacterial activity against Staphylococcus aureus CCM 4516/08 incubated for 24 hrs under dark condition by microdilution broth assay; format: functional; settings: CCM 4516/08, 24 h; in short: as §2
[23] = test system: Mycobacterium tuberculosis; experiment: Antimycobacterial activity against Mycobacterium tuberculosis H37Rv 331/88 measured after 14 days by micromethod; format: functional; settings: H37Rv 331/88, 336 h
[24] = test system: Mycobacterium kansasii; experiment: Antimycobacterial activity against Mycobacterium kansasii isolate 6509/96 after 21 days by micromethod; format: functional; settings: isolate 6509/96, 504 h
[25] = test system: Staphylococcus aureus; experiment: Antibacterial activity against methicillin-resistant Staphylococcus aureus H 5996/08 incubated for 24 hrs under dark condition by microdilution broth assay; format: functional; settings: H 5996/08, 24 h; in short: as §3
[26] = test system: Nakaseomyces glabratus; experiment: Antifungal activity against Candida glabrata 20/I after 48 hrs by microdilution broth assay; format: functional; in short: as §1
[27] = test system: Pseudomonas aeruginosa; experiment: Antibacterial activity against Pseudomonas aeruginosa CCM 1961 up to 500 uM incubated for 24 to 48 hrs under dark condition by microdilution broth assay; format: functional; in short: as §2
[28] = test system: Pichia kudriavzevii; experiment: Antifungal activity against Candida krusei E28 after 24 to 48 hrs hrs by microdilution broth assay; format: functional; in short: as §1
[29] = test system: Mycobacterium kansasii; experiment: Antimycobacterial activity against Mycobacterium kansasii isolate 235/80 after 14 days by micromethod; format: functional; settings: isolate 235/80, 336 h
[30] = test system: Staphylococcus epidermidis; experiment: Antibacterial activity against Staphylococcus epidermidis H 6966/08 incubated for 48 hrs under dark condition by microdilution broth assay; format: functional; settings: H 6966/08, 48 h; in short: as §2
[31] = test system: Escherichia coli; experiment: Antibacterial activity against Escherichia coli CCM 4517 incubated for 24 hrs under dark condition by microdilution broth assay; format: functional; settings: CCM 4517, 24 h; in short: as §2
[32] = test system: Trichophyton mentagrophytes; experiment: Antifungal activity against Trichophyton mentagrophytes 445 after 120 hrs by microdilution broth assay; format: functional; settings: Trichophyton mentagrophytes, 445, 120 h
In short: (§4)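 Broth microdilution per CLSI M38-A2 in RPMI 1640 with glutamine, buffered to pH 7.0 with MOPS, with DMSO as diluent. Final inoculum is 0.5–5 × 10⁴ CFU/mL. Plates are incubated in the dark at 35 °C in humid air and read visually and/or at 540 nm after 72 and 120 h. MIC is at least 50% growth reduction versus control.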

[33] = test system: Enterococcus; experiment: Antibacterial activity against Enterococcus sp. J 14365/08 incubated for 24 hrs under dark condition by microdilution broth assay; settings: J 14365/08, 24 h
[34] = test system: Mycobacterium kansasii; experiment: Antimycobacterial activity against Mycobacterium kansasii isolate 235/80 after 7 days by micromethod; format: functional; settings: isolate 235/80, 168 h
[35] = test system: Escherichia coli; experiment: Antibacterial activity against Escherichia coli CCM 4517 incubated for 48 hrs under dark condition by microdilution broth assay; format: functional; settings: CCM 4517, 48 h; in short: as §2
[36] = test system: Klebsiella pneumoniae; experiment: Antibacterial activity against ESBL positive Klebsiella pneumoniae J 14368/08 up to 500 uM incubated for 24 to 48 hrs under dark condition by microdilution broth assay; format: functional; in short: as §2
[37] = test system: Trichophyton mentagrophytes; experiment: Antifungal activity against Trichophyton mentagrophytes 445 after 72 hrs by microdilution broth assay; format: functional; settings: Trichophyton mentagrophytes, 445, 72 h; in short: as §4
[38] = test system: Candida tropicalis; experiment: Antifungal activity against Candida tropicalis 156 after 48 hrs by microdilution broth assay; format: functional; settings: Candida tropicalis, 156, 48 h; in short: as §1

In the case of `O=C(O)CN1C(=O)/C(=C/c2ccccc2O)SC1=S`, the MIC80 [1] is reported as > 500 µM, the MIC80 [2] is reported as > 500 µM and the MIC [3] is reported as 62.5 µM (≈ 18.5 µg/mL). For the same compound, the MIC50 [4] was > 500 µM, the MIC [5] was 62.5 µM (≈ 18.5 µg/mL) and the MIC95 [6] was 62.5 µM (≈ 18.5 µg/mL). The MIC [7] was 125 µM (≈ 36.9 µg/mL), the MIC [8] was 125 µM (≈ 36.9 µg/mL) and the MIC80 [9] was 500 µM (≈ 148 µg/mL). The MIC95 [10] was 62.5 µM (≈ 18.5 µg/mL), the solubility [11] was “Soluble” and the MIC95 [12] was 125 µM (≈ 36.9 µg/mL). For the same compound, the Activity [13] was “inactive”, the MIC80 [14] was > 500 µM and the MIC50 [15] was > 500 µM. For the same compound, the MIC [16] was 32 µM (≈ 9.45 µg/mL), the MIC [17] was 32 µM (≈ 9.45 µg/mL) and the MIC80 [18] was 500 µM (≈ 148 µg/mL). For the same compound, the Activity [19] was “inactive”, the MIC95 [20] was 125 µM (≈ 36.9 µg/mL) and the MIC80 [21] was > 500 µM. It also gave an MIC95 [22] of 62.5 µM (≈ 18.5 µg/mL), an MIC [23] of 32 µM (≈ 9.45 µg/mL) and an MIC [24] of 62.5 µM (≈ 18.5 µg/mL). For the same compound, the MIC95 [25] was 62.5 µM (≈ 18.5 µg/mL), the MIC80 [26] was > 500 µM and the Activity [27] was “inactive”. For the same compound, the Activity [28] was “inactive”, the MIC [29] was 62.5 µM (≈ 18.5 µg/mL) and the MIC95 [30] was 125 µM (≈ 36.9 µg/mL). For the same compound, the MIC95 [31] was 500 µM (≈ 148 µg/mL), the MIC50 [32] was 250 µM (≈ 73.8 µg/mL) and the MIC95 [33] was 125 µM (≈ 36.9 µg/mL). For the same compound, the MIC [34] was 32 µM (≈ 9.45 µg/mL), the MIC95 [35] was > 500 µM and the Activity [36] was “inactive”. For the same compound, the MIC50 [37] was 250 µM (≈ 73.8 µg/mL) and the MIC80 [38] was > 500 µM.
